ChEMBL document CHEMBL2163262 (J Med Chem, 2012)
“And” between values parts separate entries of the source, which are not always exact repeats. Equal values may be shown once.

Tests used:
[1] = molecular target: T1, Neuropeptide FF receptor 1 (Homo sapiens, UniProt Q9GZQ6); assay: Agonist activity at human NPFF1 receptor expressed in […] assessed as [3H]inositol phosphate accumulation after 2 hrs by liquid scintillation counting; assay type: functional, cell-based, COS-1
Outline: (§1)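 IP accumulation in COS-7 cells transiently cotransfected with human NPFFR (Ala point mutant or wt) plus chimeric G protein. Cells seeded at 60,000/well and grown to subconfluency. Compounds were dissolved in DMSO and diluted in DMEM with 10 mM LiCl (1% v/v DMSO final). Stimulation lasted 2 h.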

[2] = molecular target: T1, Neuropeptide FF receptor 1; assay: Partial agonist activity at human NPFF1 receptor expressed in COS1 cells assessed as [3H]inositol phosphate accumulation at 10 uM after 2 hrs by liquid scintillation counting relative to NPVF; assay type: functional, cell-based; conditions: COS-1
[3] = molecular target: T2, Neuropeptide FF receptor 2 (Homo sapiens, UniProt Q9Y5X5); assay: Agonist activity at human NPFF2 receptor expressed in COS1 cells assessed as [3H]inositol phosphate accumulation after 2 hrs by liquid scintillation counting; assay type: functional, cell-based, COS-1
[4] = tested on: Neuropeptide FF receptor 2 (Homo sapiens), Q9Y5X5 [Y417A]; assay: Partial agonist activity at human NPFF2 receptor F/Y7.35A mutant assessed as [3H]inositol phosphate accumulation at 10 uM after 2 hrs by liquid scintillation counting relative to NPFF; assay type: functional
[5] = molecular target: T2, Neuropeptide FF receptor 2; assay: Agonist activity at human NPFF2 receptor expressed in COS1 cells assessed as [3H]inositol phosphate accumulation at 10 uM after 2 hrs by liquid scintillation counting relative to NPFF; assay type: functional, cell-based; conditions: COS-1
[6] = molecular target: T1, Neuropeptide FF receptor 1; assay: Agonist activity at human NPFF1 receptor expressed in COS1 cells assessed as [3H]inositol phosphate accumulation up to 10 uM after 2 hrs by liquid scintillation counting; assay type: functional, cell-based; conditions: cos-1
[7] = tested on: Neuropeptide FF receptor 2 (Homo sapiens), Q9Y5X5 [Y417A]; assay: Agonist activity at human NPFF2 receptor F/Y7.35A mutant assessed as [3H]inositol phosphate accumulation at 10 uM after 2 hrs by liquid scintillation counting relative to NPFF; assay type: functional; outline: as §1
[8] = molecular target: T1, Neuropeptide FF receptor 1; assay: Agonist activity at human NPFF1 receptor expressed in COS1 cells assessed as [3H]inositol phosphate accumulation at 10 uM after 2 hrs by liquid scintillation counting relative to NPVF; assay type: functional, cell-based; conditions: COS-1
[9] = molecular target: T1, Neuropeptide FF receptor 1; assay: Ratio of EC50 for human NPFF1 receptor F/Y7.35A mutant to EC50 for human wild type NPFF1 receptor
[10] = tested on: Neuropeptide FF receptor 1 (Homo sapiens), Q9GZQ6 [F311A]; assay: Agonist activity at human NPFF1 receptor F/Y7.35A mutant assessed as [3H]inositol phosphate accumulation at 10 uM after 2 hrs by liquid scintillation counting relative to NPVF; assay type: functional
[11] = molecular target: Neuropeptide FF receptor 2 (Homo sapiens, UniProt Q9Y5X5, Y417A); assay: Agonist activity at human NPFF2 receptor F/Y7.35A mutant assessed as [3H]inositol phosphate accumulation after 2 hrs by liquid scintillation counting; assay type: functional; outline: as §1
[12] = molecular target: Neuropeptide FF receptor 1 (Homo sapiens, UniProt Q9GZQ6, F311A); assay: Agonist activity at human NPFF1 receptor F/Y7.35A mutant assessed as [3H]inositol phosphate accumulation after 2 hrs by liquid scintillation counting; assay type: functional; outline: as §1
[13] = molecular target: T1, Neuropeptide FF receptor 1; assay: Competitive antagonist activity at human NPFF1 receptor expressed in COS1 cells assessed as inhibition of NPVF-induced [3H]inositol phosphate accumulation after 2 hrs by liquid scintillation counting; assay type: functional, cell-based, COS-1; conditions: read-out: pA2 (converted)
[14] = tested on: Neuropeptide FF receptor 2 (Homo sapiens), Q9Y5X5 [D400A]; assay: Agonist activity at human NPFF2 receptor D6.59A mutant assessed as [3H]inositol phosphate accumulation at 31.6 uM after 2 hrs by liquid scintillation counting relative to NPFF
[15] = tested on: Neuropeptide FF receptor 2 (Homo sapiens), Q9Y5X5 [E310A]; assay: Agonist activity at human NPFF2 receptor E5.27A mutant assessed as [3H]inositol phosphate accumulation at 31.6 uM after 2 hrs by liquid scintillation counting relative to NPFF; assay type: functional; outline: as §1
[16] = molecular target: Neuropeptide FF receptor 2 (Homo sapiens, UniProt Q9Y5X5, E310A); assay: Agonist activity at human NPFF2 receptor E5.27A mutant assessed as [3H]inositol phosphate accumulation after 2 hrs by liquid scintillation counting; assay type: functional; outline: as §1
[17] = tested on: Neuropeptide FF receptor 2 (Homo sapiens), Q9Y5X5 [Y321A]; assay: Agonist activity at human NPFF2 receptor Y5.38A mutant assessed as [3H]inositol phosphate accumulation at 10 uM after 2 hrs by liquid scintillation counting relative to NPFF; assay type: functional; outline: as §1
[18] = molecular target: Neuropeptide FF receptor 2 (Homo sapiens, UniProt Q9Y5X5, Y415A); assay: Agonist activity at human NPFF2 receptor Y7.33A mutant assessed as [3H]inositol phosphate accumulation after 2 hrs by liquid scintillation counting; assay type: functional; outline: as §1
[19] = molecular target: Neuropeptide FF receptor 2 (Homo sapiens, UniProt Q9Y5X5, Y321A); assay: Agonist activity at human NPFF2 receptor Y5.38A mutant assessed as [3H]inositol phosphate accumulation after 2 hrs by liquid scintillation counting; assay type: functional; outline: as §1
[20] = molecular target: Neuropeptide FF receptor 2 (Homo sapiens, UniProt Q9Y5X5, D400A); assay: Agonist activity at human NPFF2 receptor D6.59A mutant assessed as [3H]inositol phosphate accumulation after 2 hrs by liquid scintillation counting; assay type: functional; outline: as §1
[21] = tested on: Neuropeptide FF receptor 2 (Homo sapiens), Q9Y5X5 [Y415A]; assay: Agonist activity at human NPFF2 receptor Y7.33A mutant assessed as [3H]inositol phosphate accumulation at 10 uM after 2 hrs by liquid scintillation counting relative to NPFF; assay type: functional
[22] = tested on: Neuropeptide FF receptor 1 (Homo sapiens), Q9GZQ6 [E205A]; assay: Agonist activity at human NPFF1 receptor E5.27A mutant assessed as [3H]inositol phosphate accumulation at 10 uM after 2 hrs by liquid scintillation counting relative to NPVF; assay type: functional; outline: as §1
[23] = molecular target: Neuropeptide FF receptor 1 (Homo sapiens, UniProt Q9GZQ6, E205A); assay: Agonist activity at human NPFF1 receptor E5.27A mutant assessed as [3H]inositol phosphate accumulation after 2 hrs by liquid scintillation counting; assay type: functional; outline: as §1
[24] = molecular target: Neuropeptide FF receptor 1 (Homo sapiens, UniProt Q9GZQ6, Y309A); assay: Agonist activity at human NPFF1 receptor Y7.33A mutant assessed as [3H]inositol phosphate accumulation after 2 hrs by liquid scintillation counting; assay type: functional; outline: as §1
[25] = tested on: Neuropeptide FF receptor 1 (Homo sapiens), Q9GZQ6 [D294A]; assay: Agonist activity at human NPFF1 receptor D6.59A mutant assessed as [3H]inositol phosphate accumulation at 31.6 uM after 2 hrs by liquid scintillation counting relative to NPVF; assay type: functional; outline: as §1
[26] = tested on: Neuropeptide FF receptor 1 (Homo sapiens), Q9GZQ6 [Y216A]; assay: Agonist activity at human NPFF1 receptor Y5.38A mutant assessed as [3H]inositol phosphate accumulation at 31.6 uM after 2 hrs by liquid scintillation counting relative to NPVF; assay type: functional; outline: as §1
[27] = molecular target: Neuropeptide FF receptor 1 (Homo sapiens, UniProt Q9GZQ6, D294A); assay: Agonist activity at human NPFF1 receptor D6.59A mutant assessed as [3H]inositol phosphate accumulation after 2 hrs by liquid scintillation counting; assay type: functional; outline: as §1
[28] = tested on: Neuropeptide FF receptor 2 (Homo sapiens), Q9Y5X5 [D400A]; assay: Agonist activity at human NPFF2 receptor D6.59A mutant assessed as [3H]inositol phosphate accumulation at 31.6 uM after 2 hrs by liquid scintillation counting relative to NPFF; assay type: functional; outline: as §1
[29] = tested on: Neuropeptide FF receptor 1 (Homo sapiens), Q9GZQ6 [Y309A]; assay: Agonist activity at human NPFF1 receptor Y7.33A mutant assessed as [3H]inositol phosphate accumulation at 10 uM after 2 hrs by liquid scintillation counting relative to NPVF; assay type: functional; outline: as §1
[30] = tested on: Neuropeptide FF receptor 2 (Homo sapiens), Q9Y5X5 [Y415A]; assay: Agonist activity at human NPFF2 receptor Y7.33A mutant assessed as [3H]inositol phosphate accumulation at 31.6 uM after 2 hrs by liquid scintillation counting relative to NPFF; assay type: functional; outline: as §1
[31] = molecular target: Neuropeptide FF receptor 1 (Homo sapiens, UniProt Q9GZQ6, Y216A); assay: Agonist activity at human NPFF1 receptor Y5.38A mutant assessed as [3H]inositol phosphate accumulation after 2 hrs by liquid scintillation counting; assay type: functional; outline: as §1
[32] = tested on: Neuropeptide FF receptor 1 (Homo sapiens), Q9GZQ6 [F311A]; assay: Agonist activity at human NPFF1 receptor F/Y7.35A mutant assessed as [3H]inositol phosphate accumulation at 31.6 uM after 2 hrs by liquid scintillation counting relative to NPVF; assay type: functional; outline: as §1
[33] = tested on: Neuropeptide FF receptor 1 (Homo sapiens), Q9GZQ6 [E205A]; assay: Agonist activity at human NPFF1 receptor E5.27A mutant assessed as [3H]inositol phosphate accumulation at 31.6 uM after 2 hrs by liquid scintillation counting relative to NPVF; assay type: functional; outline: as §1
[34] = tested on: Neuropeptide FF receptor 2 (Homo sapiens), Q9Y5X5 [Y321A]; assay: Agonist activity at human NPFF2 receptor Y5.38A mutant assessed as [3H]inositol phosphate accumulation at 31.6 uM after 2 hrs by liquid scintillation counting relative to NPFF; assay type: functional; outline: as §1

T1 sequence (Q9GZQ6 whole entry): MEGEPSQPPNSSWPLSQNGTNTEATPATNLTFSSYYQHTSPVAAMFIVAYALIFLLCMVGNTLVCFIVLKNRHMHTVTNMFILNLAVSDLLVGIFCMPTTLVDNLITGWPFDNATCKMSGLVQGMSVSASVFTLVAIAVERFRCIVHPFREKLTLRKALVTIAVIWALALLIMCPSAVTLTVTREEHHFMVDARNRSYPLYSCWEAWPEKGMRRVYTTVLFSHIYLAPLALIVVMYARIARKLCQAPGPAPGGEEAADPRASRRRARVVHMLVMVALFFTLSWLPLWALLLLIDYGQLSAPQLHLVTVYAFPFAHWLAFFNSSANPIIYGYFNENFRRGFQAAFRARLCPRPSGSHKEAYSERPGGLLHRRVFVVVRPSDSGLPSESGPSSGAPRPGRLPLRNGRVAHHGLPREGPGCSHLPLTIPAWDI
Sequence of Neuropeptide FF receptor 2 (Homo sapiens), Q9Y5X5 [Y321A] (Q9Y5X5 whole entry Y321A): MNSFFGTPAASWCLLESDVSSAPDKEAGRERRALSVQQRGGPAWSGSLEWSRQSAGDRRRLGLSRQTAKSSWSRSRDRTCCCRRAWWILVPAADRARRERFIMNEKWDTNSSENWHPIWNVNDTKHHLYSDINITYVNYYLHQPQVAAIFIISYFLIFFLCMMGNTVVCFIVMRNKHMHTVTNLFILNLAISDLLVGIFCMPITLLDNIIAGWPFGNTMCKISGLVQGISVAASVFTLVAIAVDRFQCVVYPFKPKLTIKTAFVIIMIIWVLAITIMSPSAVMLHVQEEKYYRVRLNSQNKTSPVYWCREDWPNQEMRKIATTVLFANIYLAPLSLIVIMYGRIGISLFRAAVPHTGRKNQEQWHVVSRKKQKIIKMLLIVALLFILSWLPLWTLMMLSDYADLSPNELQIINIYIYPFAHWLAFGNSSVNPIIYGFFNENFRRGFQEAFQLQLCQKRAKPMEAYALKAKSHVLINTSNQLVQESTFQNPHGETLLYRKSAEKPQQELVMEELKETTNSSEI
T2 sequence (Q9Y5X5 whole entry): as the sequence (Q9Y5X5 whole entry Y321A) above, with A321Y counted along it
Sequence of Neuropeptide FF receptor 2 (Homo sapiens, UniProt Q9Y5X5, Y417A) (Q9Y5X5 whole entry Y417A): as the sequence (Q9Y5X5 whole entry Y321A) above, with A321Y, Y417A counted along it
Sequence of Neuropeptide FF receptor 2 (Homo sapiens), Q9Y5X5 [Y417A] (Q9Y5X5 whole entry Y417A): as the sequence (Q9Y5X5 whole entry Y321A) above, with A321Y, Y417A counted along it
Sequence of Neuropeptide FF receptor 2 (Homo sapiens, UniProt Q9Y5X5, D400A) (Q9Y5X5 whole entry D400A): as the sequence (Q9Y5X5 whole entry Y321A) above, with A321Y, D400A counted along it
Sequence of Neuropeptide FF receptor 2 (Homo sapiens), Q9Y5X5 [D400A] (Q9Y5X5 whole entry D400A): as the sequence (Q9Y5X5 whole entry Y321A) above, with A321Y, D400A counted along it
Sequence of Neuropeptide FF receptor 1 (Homo sapiens), Q9GZQ6 [E205A] (Q9GZQ6 whole entry E205A): as the sequence (Q9GZQ6 whole entry) above, with E205A counted along it
Sequence of Neuropeptide FF receptor 2 (Homo sapiens, UniProt Q9Y5X5, Y321A) (Q9Y5X5 whole entry Y321A): as the sequence (Q9Y5X5 whole entry Y321A) above
Sequence of Neuropeptide FF receptor 1 (Homo sapiens), Q9GZQ6 [F311A] (Q9GZQ6 whole entry F311A): as the sequence (Q9GZQ6 whole entry) above, with F311A counted along it
Sequence of Neuropeptide FF receptor 1 (Homo sapiens, UniProt Q9GZQ6, F311A) (Q9GZQ6 whole entry F311A): as the sequence (Q9GZQ6 whole entry) above, with F311A counted along it
Sequence of Neuropeptide FF receptor 2 (Homo sapiens), Q9Y5X5 [Y415A] (Q9Y5X5 whole entry Y415A): as the sequence (Q9Y5X5 whole entry Y321A) above, with A321Y, Y415A counted along it
Sequence of Neuropeptide FF receptor 2 (Homo sapiens, UniProt Q9Y5X5, Y415A) (Q9Y5X5 whole entry Y415A): as the sequence (Q9Y5X5 whole entry Y321A) above, with A321Y, Y415A counted along it
Sequence of Neuropeptide FF receptor 2 (Homo sapiens), Q9Y5X5 [E310A] (Q9Y5X5 whole entry E310A): as the sequence (Q9Y5X5 whole entry Y321A) above, with E310A, A321Y counted along it
Sequence of Neuropeptide FF receptor 2 (Homo sapiens, UniProt Q9Y5X5, E310A) (Q9Y5X5 whole entry E310A): as the sequence (Q9Y5X5 whole entry Y321A) above, with E310A, A321Y counted along it
Sequence of Neuropeptide FF receptor 1 (Homo sapiens, UniProt Q9GZQ6, D294A) (Q9GZQ6 whole entry D294A): as the sequence (Q9GZQ6 whole entry) above, with D294A counted along it
Sequence of Neuropeptide FF receptor 1 (Homo sapiens), Q9GZQ6 [D294A] (Q9GZQ6 whole entry D294A): as the sequence (Q9GZQ6 whole entry) above, with D294A counted along it
Sequence of Neuropeptide FF receptor 1 (Homo sapiens), Q9GZQ6 [Y216A] (Q9GZQ6 whole entry Y216A): as the sequence (Q9GZQ6 whole entry) above, with Y216A counted along it
Sequence of Neuropeptide FF receptor 1 (Homo sapiens, UniProt Q9GZQ6, Y216A) (Q9GZQ6 whole entry Y216A): as the sequence (Q9GZQ6 whole entry) above, with Y216A counted along it
Sequence of Neuropeptide FF receptor 1 (Homo sapiens, UniProt Q9GZQ6, Y309A) (Q9GZQ6 whole entry Y309A): as the sequence (Q9GZQ6 whole entry) above, with Y309A counted along it
Sequence of Neuropeptide FF receptor 1 (Homo sapiens), Q9GZQ6 [Y309A] (Q9GZQ6 whole entry Y309A): as the sequence (Q9GZQ6 whole entry) above, with Y309A counted along it
Sequence of Neuropeptide FF receptor 1 (Homo sapiens, UniProt Q9GZQ6, E205A) (Q9GZQ6 whole entry E205A): as the sequence (Q9GZQ6 whole entry) above, with E205A counted along it

N=C(N)N/N=C/c1ccc(Cl)c(C(F)(F)F)c1
EC50 [1]: 2.37 µM

N=C(N)N/N=C/c1ccc(Br)c(Br)c1
Emax [2]: 22% | EC50 [1]: 0.527 µM | EC50 [3]: 2.19 µM

NC(N)=NCCC[C@@H](NC(=O)C(c1ccccc1)c1ccccc1)C(=O)NCc1ccc(O)cc1
Emax [4]: 51% | Emax [5]: 57% | EC50 [6]: Not Active

N=C(N)NCCC[C@H](NC(=O)C12CC3CC(CC(C3)C1)C2)C(=O)N[C@@H](Cc1ccccc1)C(N)=O
Emax [7]: 75% | Emax [5]: 75% | Emax [8]: 93% | Ratio EC50 [9]: 271 | Emax [10]: 89%

NC(=O)[C@H](Cc1ccccc1)NC(=O)[C@H](CCCN=C(N)N)NC(=O)C12CC3CC(CC(C3)C1)C2
EC50 [1]: 0.071 µM | EC50 [11]: 0.472 µM | EC50 [12]: 0.462 µM | EC50 [3]: 0.379 µM

N=C(N)N/N=C/C12CC3CC(CC(C3)C1)C2
Kb [13]: 0.0417 µM | Emax [14]: 140% | Emax [7]: 107% | Emax [15]: 59% | EC50 [16]: > 10 µM | Emax [17]: 83% and 69% | Emax [5]: 132% | EC50 [18]: 8.33 µM | EC50 [19]: 2.45 µM | EC50 [6]: Not Active | EC50 [20]: 8.86 µM | EC50 [11]: 0.301 µM | Emax [21]: 83% | EC50 [3]: 0.298 µM

N=C(N)NCCC[C@@H](NC(=O)C(c1ccccc1)c1ccccc1)C(=O)NCc1ccc(O)cc1
Kb [13]: 0.0209 µM | EC50 [11]: 0.113 µM | EC50 [3]: 0.233 µM

CC(C)C[C@H](NC(=O)[C@H](CC(N)=O)NC(=O)[C@@H]1CCCN1C(=O)[C@@H](N)C(C)C)C(=O)N1CCC[C@H]1C(=O)N[C@@H](CCC(N)=O)C(=O)N[C@@H](CCCNC(=N)N)C(=O)N[C@@H](Cc1ccccc1)C(N)=O
Emax [22]: 66%

N=C(N)N/N=C/c1ccc(-c2ccc(Br)cc2C(F)(F)F)o1
EC50 [23]: > 10 µM | EC50 [24]: 4.61 µM | Emax [7]: 100% | Emax [15]: 24% | EC50 [16]: > 10 µM | Emax [25]: 85% | Emax [26]: 37% | EC50 [1]: 5.62 µM | EC50 [27]: > 10 µM | Emax [5]: 118% | EC50 [18]: > 10 µM | Emax [28]: 77% | EC50 [19]: > 10 µM | Emax [29]: 111% | EC50 [20]: > 10 µM | EC50 [11]: 1.26 µM | Emax [30]: 78% | EC50 [31]: > 10 µM | Emax [32]: 88% | Emax [8]: 110% | EC50 [12]: > 10 µM | Emax [33]: 21% | Emax [34]: 65% | EC50 [3]: 1.66 µM
